# Measured values reported in ChEMBL document CHEMBL4477171, “Identification of PTP1B and α-Glucosidase Inhibitory Serrulatanes from Eremophila spp. by Combined use of Dual High-Resolution PTP1B and α-Glucosidase Inhibition Profiling and HPLC-HRMS-SPE-NMR” (J Nat Prod, 2016).
# pIC50: −log10 of the molar value. Calls of active or inactive are those of the source. The calls are words filed in the database; no cut-off is given here.
# Legend:
# [1] = molecular target: T1, Tyrosine-protein phosphatase non-receptor type 1 (Homo sapiens, UniProt P18031); assay: Inhibition of GST-tagged human PTP1B expressed in Escherichia coli using pNPP substrate assessed as reduction in p-nitrophenol release
# T1 sequence (P18031 whole entry): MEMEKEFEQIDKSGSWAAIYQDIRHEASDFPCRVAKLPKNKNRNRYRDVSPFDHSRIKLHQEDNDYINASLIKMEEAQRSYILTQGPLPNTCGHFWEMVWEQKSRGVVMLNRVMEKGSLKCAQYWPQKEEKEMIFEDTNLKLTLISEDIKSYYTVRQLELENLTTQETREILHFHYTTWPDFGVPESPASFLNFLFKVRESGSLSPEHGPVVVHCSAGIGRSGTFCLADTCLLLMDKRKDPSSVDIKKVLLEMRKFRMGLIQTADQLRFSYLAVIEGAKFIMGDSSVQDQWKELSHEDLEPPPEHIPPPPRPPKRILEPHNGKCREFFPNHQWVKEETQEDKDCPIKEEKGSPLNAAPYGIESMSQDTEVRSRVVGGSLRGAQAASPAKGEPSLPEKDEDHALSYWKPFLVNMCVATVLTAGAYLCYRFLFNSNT
# Outline: (§1)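 Compounds were dissolved in MeOH as dilution series, dispensed in triplicate and dried. Residues were taken up in DMSO in 50 mM Tris/50 mM bis-Tris buffer with 100 mM NaCl, pH 7.0, at 25 °C. Final conditions were 10% DMSO, 1 mM EDTA, 0.5 mM pNPP and 2 mM DTT. After a 10 min preincubation, recombinant human PTP1B (0.05 μg/well) was added to start the reaction. A405 was read every 30 s for 10 min. Inhibition was calculated from the rate slope against the blank, and IC50 from dose–response curves.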
# [2] = molecular target: T2, Tyrosine-protein phosphatase non-receptor type 1 (Homo sapiens) (UniProt P18031); assay: (§2) Inhibition of recombinant human PTP1B preincubated for 10 mins followed by protein addition using pNPP substrate; outline: as §1
# T2 sequence (whole entry): T1 sequence (P18031 whole entry)
# [3] = molecular target: T1, Tyrosine-protein phosphatase non-receptor type 1; assay: as §2; outline: as §1
# Saccharomyces cerevisiae = assay: Inhibition of Saccharomyces cerevisiae alpha-glucosidase type-1 pre-incubated for 10 mins before pNPG substrate addition assessed as reduction in p-nitrophenol release
# Outline: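 Dried residues were dissolved in 25% DMSO in 0.1 M phosphate buffer, pH 6.9, at 25 °C. α-Glucosidase was added to 0.25 U/mL final (6.25% DMSO final) and preincubated for 10 min. The reaction was started with pNPG (1.25 mM final). A405 was read every 30 s for 10 min, and inhibition was taken from the cleavage rate relative to the blank.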
smiles,measurement,setting,value
O=C1C[C@@H]2c3ccccc3O[C@H]3c4cc(O)ccc4-c4c(O)cc(O)c1c4[C@H]23 [OHIOENSIN A],pIC50,[1],5.12 to 5.46
CC(C)=CCC[C@H](C)[C@@H]1CC[C@@H](C)c2c1cc(C(=O)O)c(O)c2O,inhibition,[2],Active
CC(C)=CCC(=O)OC[C@H](C)CCC[C@H](C)[C@@H]1CC[C@@H](C)c2c(O)cc(C(=O)O)cc21,inhibition,[2],Active
CC(C)CC(=O)OC[C@H](C)CCC[C@H](C)[C@@H]1CC[C@@H](C)c2c1cc(C(=O)O)c(O)c2O,pIC50,[3],5.46
C[C@H](CCC[C@H](C)[C@@H]1CC[C@@H](C)c2c(O)cc(C(=O)O)cc21)COC(=O)CCc1ccccc1,inhibition,[2],Active
CCCC(=O)OC[C@H](C)CCC[C@H](C)[C@@H]1CC[C@@H](C)c2c1cc(C(=O)O)c(O)c2O,pIC50,[3],5.12
C/C(=C\CC[C@H](C)[C@@H]1CC[C@@H](C)c2c(O)cc(C(=O)O)cc21)CO,inhibition,Saccharomyces cerevisiae,Active
C[C@@H](CO)CCC[C@H](C)[C@@H]1CC[C@@H](C)c2c1cc(C(=O)O)c(O)c2O,pIC50,[3],2.90
O=C1c2c(O)cc(O)c3c2[C@@H]2[C@@H](c4ccccc4O[C@H]2c2cccc(O)c2-3)[C@H]1O [OHIOENSIN G],pIC50,[1],5.12 to 5.46
COc1cc(O)c2c3c1-c1ccc(O)cc1[C@@H]1Oc4ccccc4[C@@H](CC2=O)[C@@H]31,pIC50,[1],5.12 to 5.46
C[C@H](CCC[C@H](C)[C@@H]1CC[C@@H](C)c2c1cc(C(=O)O)c(O)c2O)COC(=O)/C=C/c1ccc(O)c(O)c1,inhibition,[2],Active
C[C@H](CCC[C@H](C)[C@@H]1CC[C@@H](C)c2c(O)cc(C(=O)O)cc21)COC(=O)/C=C/c1ccccc1,pIC50,[3],5.20
C=C(CCC=C(C)C)[C@H]1CC[C@]2(C)CCCC(=C)[C@H]2C1 [LOBOPHYTUMIN C],pIC50,[1],5.11
C=C1CC[C@@H]2[C@H]1[C@H]1[C@@H](C(C)CC(=O)C=C(C)C)CC[C@]12C (stereo partly specified),pIC50,[1],5.23
COc1cc(/C=C/C(=O)OC[C@H](C)CCC[C@H](C)[C@@H]2CC[C@@H](C)c3c2cc(C(=O)O)c(O)c3O)ccc1O,inhibition,[2],Active
C[C@@H](CO)CCC[C@H](C)[C@@H]1CC[C@@H](C)c2c(O)cc(C(=O)O)cc21,inhibition,Saccharomyces cerevisiae,Active
C/C(C=O)=C\CC[C@H](C)[C@@H]1CC[C@@H](C)c2c(O)cc(C(=O)O)cc21,inhibition,Saccharomyces cerevisiae,Active
O=C1C[C@]2(O)c3ccccc3O[C@H]3c4cc(O)ccc4-c4c(O)cc(O)c1c4[C@@H]32 [OHIOENSIN F],pIC50,[1],5.12 to 5.46
OC[C@H]1O[C@@H](O[C@@H]2c3ccccc3[C@H](O)C[C@H]2O)[C@H](O)[C@@H](O)[C@@H]1O,pIC50,[1],5.26
CC1=CCC[C@H]2[C@@H](C)[C@@](C)(CC3=C(O)C(=O)C=C(CCCS(=O)(=O)O)C3=O)CC[C@]12C,pIC50,[1],5.82
COc1cc(O)c2c(c1)O[C@H](c1ccc(O)cc1)CC2=O,inhibition,Saccharomyces cerevisiae,Active
